Data taken from ChEMBL document CHEMBL1154300, “Monoterpenoid indole alkaloids from Alstonia yunnanensis” (J Nat Prod, 2009).

Assays:
[1] = system: HL-60; assay: Cytotoxicity against human HL60 cells after 48 hrs by MTT assay; format: functional, cell-based; conditions: HL-60, 48 h
[2] = molecular target: Prostaglandin G/H synthase 1 (Homo sapiens) (UniProt P23219); conditions: at 100 µM
[3] = system: PANC-1; assay: Cytotoxicity against human PANC1 cells after 48 hrs by MTT assay; format: functional, cell-based; conditions: PANC-1, 48 h
[4] = molecular target: T1, Polyunsaturated fatty acid 5-lipoxygenase (Homo sapiens) (UniProt P09917); assay: Inhibition of 5-LOX at 100 uM after 5 mins
T1 sequence (whole entry): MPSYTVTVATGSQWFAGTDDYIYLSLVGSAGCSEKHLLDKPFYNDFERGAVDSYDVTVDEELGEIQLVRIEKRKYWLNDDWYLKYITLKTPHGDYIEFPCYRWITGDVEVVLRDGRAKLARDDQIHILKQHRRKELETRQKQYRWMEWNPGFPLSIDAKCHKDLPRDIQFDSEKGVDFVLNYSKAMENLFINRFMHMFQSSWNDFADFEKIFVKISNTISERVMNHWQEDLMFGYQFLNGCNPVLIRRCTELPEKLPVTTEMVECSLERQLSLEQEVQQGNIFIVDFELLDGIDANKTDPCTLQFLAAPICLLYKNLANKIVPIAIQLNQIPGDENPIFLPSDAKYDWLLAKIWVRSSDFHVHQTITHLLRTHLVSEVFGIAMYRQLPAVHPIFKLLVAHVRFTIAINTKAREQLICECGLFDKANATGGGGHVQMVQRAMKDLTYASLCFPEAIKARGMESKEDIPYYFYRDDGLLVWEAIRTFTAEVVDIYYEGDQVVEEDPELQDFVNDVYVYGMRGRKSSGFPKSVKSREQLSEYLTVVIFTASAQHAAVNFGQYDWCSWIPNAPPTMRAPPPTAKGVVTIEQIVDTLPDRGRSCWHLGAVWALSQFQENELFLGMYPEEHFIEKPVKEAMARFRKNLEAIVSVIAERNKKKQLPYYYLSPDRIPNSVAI
In short: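 Tested in an anti-inflammatory panel against Cox-1, Cox-2 and 5-Lox.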

Prostaglandin G/H synthase 1 (Homo sapiens), sequence (P23219 whole entry): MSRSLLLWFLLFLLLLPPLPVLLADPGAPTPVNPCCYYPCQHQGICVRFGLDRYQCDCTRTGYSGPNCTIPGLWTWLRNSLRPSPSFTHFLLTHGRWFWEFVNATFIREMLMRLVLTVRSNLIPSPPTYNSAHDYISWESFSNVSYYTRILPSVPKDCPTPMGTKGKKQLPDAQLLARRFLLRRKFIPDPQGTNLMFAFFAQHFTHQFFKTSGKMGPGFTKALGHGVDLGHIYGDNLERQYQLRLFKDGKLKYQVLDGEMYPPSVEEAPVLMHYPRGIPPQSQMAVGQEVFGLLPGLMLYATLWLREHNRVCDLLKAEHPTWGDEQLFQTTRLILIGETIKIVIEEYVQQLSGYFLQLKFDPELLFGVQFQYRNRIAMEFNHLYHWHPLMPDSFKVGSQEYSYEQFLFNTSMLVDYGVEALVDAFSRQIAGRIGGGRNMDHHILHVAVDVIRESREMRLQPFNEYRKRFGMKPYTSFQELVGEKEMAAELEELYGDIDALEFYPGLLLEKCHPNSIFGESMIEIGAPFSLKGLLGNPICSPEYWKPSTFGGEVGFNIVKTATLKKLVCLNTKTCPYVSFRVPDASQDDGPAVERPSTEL

Compound | IC50 [1] [µM] | inhibition [2] [%] | IC50 [3] [µM] | inhibition [4] [%]
CC(=O)OC1C2C3C[C@H]4C5=[N+](C)c6ccccc6[C@]51C[C@@H]2[N+]4([O-])[C@@H](C)[C@@H]3C(=O)[O-] (some centres not stated) | > 40 | 45 | > 40 | < 0
CO[C@@H]1O[C@@H](O)[C@@H]2C3C[C@H]4c5[nH]c6ccccc6c5C[C@@H]2N4[C@@H](C)[C@H]31 [ALSTOYUNINE A] | > 40 | 27.8 | > 40 | 38.4
CO[C@@H]1O[C@@H](O)[C@H]2C3C[C@H]4c5[nH]c6ccccc6c5C[C@@H]([C@@H]31)N4[C@H]2C [ALSTOYUNINE B] | > 40 | 26.8 | > 40 | 33.5
CC(=O)OC1C2C3C[C@H]4C5=[N+]([O-])c6ccccc6[C@]51C[C@@H]2[N+]4([O-])[C@@H](C)[C@@H]3C(=O)O (some centres not stated) [ALSTOYUNINE D] | > 40 | 39.3 | > 40 | < 0
C/C=C1/C[N+]2([O-])[C@H]3CC1C1C(OC(C)=O)[C@@]4(C[C@@H]12)C3=Nc1ccccc14 (some centres not stated) [ALSTOYUNINE E] | > 40 | 41.8 | > 40 | 77.2
COC(C)[C@H]1C2C[C@H]3C4=Nc5ccccc5[C@]45C[C@@H](C2C5OC(C)=O)N3[C@@H]1O (some centres not stated) [ALSTOYUNINE F] | 3.89 | 39.8 | 21.7 | 61.8
CC[C@@]12CC(C(=O)OC)=C3Nc4cc(OC)ccc4[C@@]34CCN(C(=O)[C@@H]3O[C@@H]31)[C@@H]24 [ALSTOYUNINE G] | > 40 | 37.2 | > 40 | < 0
CC[C@@]12CC(C(=O)OC)=C3Nc4cc(OC)ccc4[C@@]34CCN(C[C@@H](Cl)[C@@H]1O)[C@@H]24 [ALSTOYUNINE H] | > 40 | < 0 | > 40 | 0.84
